Test results as given in PubChem BioAssay.
Calls of active or inactive are those of the source.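 The calls were made as follows, unless noted: active = inhibition of the reporter signal at or above 50%; inactive = inhibition below 50%.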

Legend:
[1] = inhibitors of TNFa-induced NFkB p65 translocation, primary screen, imaging, HUVEC, MLSMR starter and 10KST1 sets (AID 438;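 active = inhibition above 20% together with a positive visual image hit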;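 also: compound added about 3h40 before a 20 min TNFalpha stimulation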;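 as to inhibition: signal is the nuclear over cytoplasmic p65 intensity ratio per well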); settings: HUVEC TNFa-induced p65 nuclear translocation; cell count: measured here: nuclei count (cytotoxicity indicator), at 2.08 µM; inhibition: at 2 µM, stronger effect = higher value, 0% TNFa-plus-vehicle, 100% no-TNFa wells
[2] = reduction of polyQ htt aggregates in cells – imaging, exon1htt(103Q)mCFP cells, high-content imaging, primary screen (AID 483;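 active = visual image review flags a hit and inhibition of aggregation exceeds 20%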;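 also: compound exposure lasted 3 days before fixation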;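 as to nuclei count: percent of the per-plate median nuclei count of sample wells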); settings: exon1htt(103Q)mCFP cell line, aggregate imaging, at 2 µM; inhibition of aggregation: stronger effect = higher value; nuclei count: measured here: cell count, toxicity
[3] = endothelial E-selectin expression blockers – imaging, HUVEC, immunofluorescence, MLSMR starter and 10KST1 sets, primary screen (AID 487;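 active = visually confirmed hit in the image check and inhibition above 20%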;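 as to inhibition: signal is fraction of cell area covered by stained E-selectin grains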;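 as to nuclei count: 100% = median nuclei count of all wells on the same plate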); settings: HUVEC TNFalpha-induced E-selectin immunofluorescence imaging, at 2 µM; inhibition: stronger effect = higher value; nuclei count: measured here: cell number, toxicity
[4] = target: Voltage-gated potassium channel subunit beta-2 (Rattus norvegicus) (UniProt P62483); test: inhibitors of rat Kvbeta2 reductase activity – biochemical, NADPH fluorescence, primary screen (AID 622;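 active = fluorescence slope higher than the sample average by over 3 SD, cut at about -0.22 in these data, passing the limit was not always enough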;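 also: slope of raw intensity against log time taken from 70 to 1610 s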); settings: recombinant KvBeta, 4-cyanobenzaldehyde reduction, at 10 µM, stronger effect = higher value
Voltage-gated potassium channel subunit beta-2 (Rattus norvegicus), sequence (P62483 whole entry, looked up): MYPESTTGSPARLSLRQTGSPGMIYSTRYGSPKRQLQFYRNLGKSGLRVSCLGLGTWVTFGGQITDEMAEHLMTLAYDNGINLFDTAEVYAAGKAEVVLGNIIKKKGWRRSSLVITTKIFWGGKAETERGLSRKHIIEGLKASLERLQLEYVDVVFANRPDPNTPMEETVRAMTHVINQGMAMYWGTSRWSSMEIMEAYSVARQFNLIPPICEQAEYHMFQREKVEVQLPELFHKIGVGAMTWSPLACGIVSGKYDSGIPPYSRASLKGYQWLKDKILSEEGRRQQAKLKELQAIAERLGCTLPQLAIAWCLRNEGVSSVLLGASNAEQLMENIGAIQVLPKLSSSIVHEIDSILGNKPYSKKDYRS

[5] = target: Voltage-gated potassium channel subunit beta-2 (Rattus norvegicus) (UniProt P62483); test: enhancers of rat Kvbeta2 NADPH turnover – biochemical, NADPH fluorescence, primary screen (AID 623;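 active = NADPH fluorescence slope more negative than the mean of all samples by about 3 SD, 99.7% confidence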;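 also: fluorescence intensity change per second fitted from 20 to 320 s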); settings: Recombinant KvBeta, NADPH fluorescence decrease slope, 10 min; at 10 µM; stronger effect = lower value
[6] = target: Alpha-2C adrenergic receptor (Homo sapiens) (UniProt P18825); test: compounds altering alpha2C-coupled GIRK flux – cell-based, HEK293 alpha2C/GIRK1/2, thallium flux, primary screen (AID 624;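 active = fluorescence slope after compound addition differing from the mean of all screened samples at 99.7% confidence, in either direction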;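 also: slope of fluorescence ratio to pre-addition baseline per second over 15 to 24 s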); settings: thallium flux BTC fluorescence, at 10 µM, actives lie on both sides
Alpha-2C adrenergic receptor (Homo sapiens), sequence (P18825 whole entry, looked up): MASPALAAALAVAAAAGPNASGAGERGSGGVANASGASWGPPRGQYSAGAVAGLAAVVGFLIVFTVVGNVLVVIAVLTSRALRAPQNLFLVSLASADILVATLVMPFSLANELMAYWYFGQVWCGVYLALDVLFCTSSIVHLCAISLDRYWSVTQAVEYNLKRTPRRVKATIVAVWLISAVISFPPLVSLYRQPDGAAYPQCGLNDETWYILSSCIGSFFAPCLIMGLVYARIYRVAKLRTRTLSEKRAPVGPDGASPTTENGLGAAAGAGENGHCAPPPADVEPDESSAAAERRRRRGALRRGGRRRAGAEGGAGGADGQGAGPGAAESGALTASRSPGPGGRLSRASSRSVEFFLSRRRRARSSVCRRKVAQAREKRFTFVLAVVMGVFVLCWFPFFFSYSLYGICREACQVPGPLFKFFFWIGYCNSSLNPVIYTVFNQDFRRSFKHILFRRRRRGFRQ

[7] = inhibitors of larval lipid processing in zebrafish, primary screen, whole organism, PED6 fluorescence, gall bladder and intestine (AID 686;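 active = a full or partial loss of lipid-probe fluorescence in the fish gall bladder, intestine or both, judged by eye; inactive = no fluorescence loss, or compound toxic to the fish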;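 also: larvae 5 to 7 days old with five fish per well; signal comes from phospholipase A2 cleavage of quenched PED6 carried via bile; overnight exposure to compound and PED6 before scoring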); settings: Zebrafish larvae PED6 lipid processing, fluorescence scoring; screened at 20 µM (by protocol)
Procedure, shortened: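 System: live zebrafish larvae aged 5-7 days, whole organism; measure: graded gall bladder and intestinal fluorescence inhibition per well; incubation: overnight exposure; reagent: ingested quenched lipid PED6 at 100 nM; signal: By-eye fluorescence microscopy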

[8] = blockers of RIG-like receptor reporter activation – cell-based, Sendai virus stimulus, luciferase, 10K MLSCN set, TLR/RLR signaling modifier project, primary screen (AID 602276;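 active = inhibition at or above 50% at 10 µM; inactive = inhibition below 50%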;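 also: firefly luciferase from ISG56 promoter only with Renilla not read in this screen; 0% = Sendai virus plus DMSO and 100% = medium plus DMSO without virus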); settings: HEK293 RL24 IRF3 luciferase reporter, at 10 µM, stronger effect = higher value
[9] = TLR3 IRF3 reporter activation blockers – cell-based, poly I:C stimulus, luciferase, 10K MLSCN set, primary screen (AID 602277); settings: HEK293-TLR3 RL24 IRF3 luciferase reporter, at 10 µM, stronger effect = higher value

SMILES | cell count [1] | inhibition [1] | inhibition of aggregation [2] | nuclei count [2] [%] | inhibition [3] | nuclei count [3] [%] | fluorescence slope [4] | NADPH fluorescence slope [5] | slope [6] | outcome [7] | inhibition [8] | inhibition [9]
Cc1c(C)n(C(=O)CN2CCN(c3ccccn3)CC2)c2ccccc12 | 428 | 2.3% (inactive) | 2.9% (inactive) | 95.7 | 3.5% (inactive) | 131 | -0.376 (inactive) | -3.7e-05 (inactive) | 0.00497 (inactive) | inactive | 8.12% (inactive) | 11.3% (inactive)
COC(=O)Cn1cnc2sc(C)c(S(=O)(=O)N3CCC(C)CC3)c2c1=O | 543 | -2.4% (inactive) | -10.1% (inactive) | 106 | -31.1% (inactive) | 101 | -0.473 (inactive) | -2.3e-05 (inactive) | 0.00523 (inactive) | inactive | 6.12% (inactive) | 8.67% (inactive)
O=C(NC1=NCCS1)c1ccc2c(c1)C(=O)N(Cc1ccco1)C2=O | 447 | 0% (inactive) | 19.6% (inactive) | 96.6 | -60.7% (inactive) | 111 | -0.387 (inactive) | 2.7e-06 (inactive) | 0.00529 (inactive) | inactive | 19.1% (inactive) | 24.4% (inactive)
CCC(=O)Nc1ccc(NC(=O)c2ccccn2)cn1 | 778 | -11% (inactive) | -6.5% (inactive) | 102 | -9.1% (inactive) | 104 | -0.402 (inactive) | -5.9e-05 (inactive) | 0.00517 (inactive) | inactive | -3% (inactive) | 99.2% (active)
O=C(Nc1cc(C(F)(F)F)ccc1N1CCCC1)c1ccc2c(c1)OCO2 | 215 | 6.7% (inactive) | 16.7% (inactive) | 84.5 | -54.9% (inactive) | 103 | -0.461 (inactive) | -2e-05 (inactive) | 0.00354 (inactive) | inactive | 13% (inactive) | 24.5% (inactive)
COc1ccc(C(C)NC(=O)c2ccoc2C)cc1OC (centres undefined) | 307 | -8.9% (inactive) | -2.3% (inactive) | 105 | 51.2% (inactive) | 54.3 | -0.383 (inactive) | -2.1e-05 (inactive) | 0.00668 (inactive) | inactive | 14.4% (inactive) | 19.8% (inactive)
COC(=O)c1sccc1NC(=O)c1ccco1 | 474 | -11.9% (inactive) | 8.2% (inactive) | 90.7 | 19.6% (inactive) | 89.7 | -0.44 (inactive) | -3.5e-05 (inactive) | 0.00438 (inactive) | active; weak signal in gallbladder only | 2.56% (inactive) | -4.04% (inactive)
O=C(NC1CCCC1)C(NS(=O)(=O)c1cccc2nsnc12)c1ccccc1 (centres undefined) | 309 | -16.3% (inactive) | 2.5% (inactive) | 103 | -22.2% (inactive) | 109 | -0.329 (inactive) | 1.1e-05 (inactive) | 0.0045 (inactive) | inactive | 17.9% (inactive) | 17.3% (inactive)
COc1ccccc1OCc1ccc(C(=O)N2CCN(C(=O)c3ccco3)CC2)cc1 | 502 | -32.6% (inactive) | 6% (inactive) | 98.6 | -92.1% (inactive) | 103 | -0.416 (inactive) | -3e-05 (inactive) | 0.00401 (inactive) | inactive | 1.91% (inactive) | 18% (inactive)
O=C(NCC1CCCO1)c1cc(-c2ccncc2)nc2ccc(S(=O)(=O)N3CCOCC3)cc12 (centres undefined) | 878 | 2.1% (inactive) | -9.7% (inactive) | 106 | -91% (inactive) | 129 | -0.387 (inactive) | -9.2e-05 (inactive) | 0.00498 (inactive) | inactive | 10.6% (inactive) | 10.8% (inactive)
O=C(CN1C(=O)c2ccccc2C1=O)Nc1ccc(S(=O)(=O)NCC2CCCO2)cc1 (centres undefined) | 389 | -6% (inactive) | -2.4% (inactive) | 93.4 | -52.4% (inactive) | 107 | -0.412 (inactive) | -2.5e-05 (inactive) | 0.00503 (inactive) | inactive | -1.96% (inactive) | 98.2% (active)
COCCn1nnnc1SCC(=O)N1CCCCC1 | 344 | 1.6% (inactive) | 4.1% (inactive) | 102 | 6.2% (inactive) | 121 | -0.49 (inactive) | -9.6e-06 (inactive) | 0.00458 (inactive) | inactive | 17.3% (inactive) | 14% (inactive)
CC(C)n1nnnc1SCC(=O)Nc1ccccc1N1CCOCC1 | 539 | -8% (inactive) | -6.6% (inactive) | 104 | -38.2% (inactive) | 112 | -0.451 (inactive) | -6.8e-05 (inactive) | 0.00614 (inactive) | inactive | 10.2% (inactive) | 11.6% (inactive)
CC(=O)NCCc1ccc(S(=O)(=O)NCc2ccc3c(c2)OCO3)cc1 | 587 | -12.3% (inactive) | -24.8% (inactive) | 89.5 | 35.7% (inactive) | 82.1 | -0.356 (inactive) | -4.4e-05 (inactive) | 0.00549 (inactive) | inactive | 4.45% (inactive) | 2.38% (inactive)
CC(=O)Nc1ccc(NC(=O)Cn2cnc3c(cnn3C(C)(C)C)c2=O)cc1 | 586 | -3.3% (inactive) | 8.4% (inactive) | 104 | 0.5% (inactive) | 111 | -0.37 (inactive) | -4e-05 (inactive) | 0.00604 (inactive) | inactive | 2.03% (inactive) | 2.5% (inactive)
O=S(=O)(c1cccc2c(S(=O)(=O)N3CCCC3)cccc12)N1CCCC1 | 250 | -13.4% (inactive) | -7.2% (inactive) | 118 | -17.4% (inactive) | 88.6 | -0.355 (inactive) | 6.6e-06 (inactive) | 0.00452 (inactive) | inactive | 18.2% (inactive) | 21.9% (inactive)
CN(C)C(=O)CSc1nnc2sc3ccccc3n12 | 388 | -9.2% (inactive) | -15.4% (inactive) | 105 | -32.3% (inactive) | 102 | -0.438 (inactive) | -2.4e-05 (inactive) | 0.00511 (inactive) | inactive | 15.9% (inactive) | 23.7% (inactive)
COc1cccc2c(=O)cc(C)n(CC(=O)Nc3ccc(C)c(C)c3)c12 | 456 | 9.4% (inactive) | -8.4% (inactive) | 50.1 | 46.9% (inactive) | 85.2 | -0.364 (inactive) | -4.9e-05 (inactive) | 0.00483 (inactive) | inactive | 0.857% (inactive) | -0.697% (inactive)
COc1nc(-c2ccc(Cl)cc2)ccc1-c1noc(-c2ccncc2)n1 | 332 | 1.5% (inactive) | -4.2% (inactive) | 97.5 | -31.6% (inactive) | 114 | -0.223 (inactive) | -1.2e-07 (inactive) | 0.00449 (inactive) | inactive | 6.3% (inactive) | -7.25% (inactive)
COc1cc(-c2nc(-c3ccncc3)no2)cc(OC)c1OC | 491 | -1.1% (inactive) | -1.8% (inactive) | 88.9 | 58.4% (inactive) | 50.2 | -0.341 (inactive) | -3.8e-05 (inactive) | 0.00475 (inactive) | inactive | 4.77% (inactive) | -3.43% (inactive)
CCC(=O)Nc1nn(C)c2nc3c(C)cccc3cc12 | 724 | -9% (inactive) | 27.6% (inactive) | 87.7 | -53.9% (inactive) | 102 | -0.281 (inactive) | -6.4e-06 (inactive) | 0.00513 (inactive) | inactive | -2.08% (inactive) | -4.15% (inactive)
COc1ccc(Cl)c(NC(=O)NCCN2CCN(c3ccccc3)CC2)c1 | 410 | 1.8% (inactive) | 1% (inactive) | 99.5 | -12.8% (inactive) | 119 | -0.29 (inactive) | -1.7e-05 (inactive) | 0.00501 (inactive) | inactive | 15.2% (inactive) | 23.5% (inactive)
CC(=O)Nc1c(O)[nH]c2ccccc12 | 566 | -25.9% (inactive) | -9.8% (inactive) | 98.9 | -5.9% (inactive) | 102 | -0.414 (inactive) | -5.4e-05 (inactive) | 0.00575 (inactive) | inactive | 10.4% (inactive) | 16.8% (inactive)
CN(CCNC(=O)c1ccc(N2CCCC2=O)cc1)CCc1ccccc1 | 624 | -24% (inactive) | 17.8% (inactive) | 84.6 | -79.5% (inactive) | 111 | -0.393 (inactive) | -2.4e-05 (inactive) | 0.00561 (inactive) | inactive | 6.9% (inactive) | 10.4% (inactive)
O=C(Nc1cc(C(=O)N2CCCC2)ccc1N1CCCC1)c1ccccc1F | 612 | 2% (inactive) | -12.8% (inactive) | 107 | -93% (inactive) | 95.8 | -0.343 (inactive) | -7.2e-05 (inactive) | 0.00481 (inactive) | inactive | -1.26% (inactive) | -54% (inactive)
Cc1ccc(S(=O)(=O)NCC(c2cccnc2)N(C)C)cc1 (centres undefined) | 453 | -1.9% (inactive) | 2.5% (inactive) | 106 | -33.6% (inactive) | 127 | -0.464 (inactive) | -9.5e-06 (inactive) | 0.00528 (inactive) | inactive | 7.09% (inactive) | 15.6% (inactive)
COc1cc2c(cc1NC(=O)CSc1nnc(Cc3cccs3)n1C)oc1ccccc12 | 368 | 4.7% (inactive) | 9.3% (inactive) | 104 | -30.5% (inactive) | 112 | -0.45 (inactive) | -0.000107 (inactive) | 0.00401 (inactive) | inactive | 13.9% (inactive) | 5.76% (inactive)
